PTEN del growth – suppresses growth of cells with PTEN deletion | HCT116 PTEN-null viability, CellTiter-Glo, 60 h; hits give low values | 1.2% of 140,000 active | AID 827 | viability, % at 10 µM;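 active = viability at or below a set limit, 4 SD under the median of all tested compounds, cut at about 3.7% in these data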;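 note: PTEN knockout HCT116 line with beta catenin targeted HCT116 as companion control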
H69AR growth 86K – blocks growth of human H69AR lung tumor cells; AID 598; viability, % at 10 µM; H69AR lung tumor viability, ATP luminescence, 72 h; hits give low values; 6% of 85,000 active;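 active = viability at or below 40%; inactive = viability above 40%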;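 note: multidrug resistant small cell line overexpressing MRP-1 efflux transporter; 100% = mean luminescence of untreated control wells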
Lung fibro prol – blocks proliferation of human lung fibroblasts; LL 47 human lung fibroblast viability, ATP luminescence; hits give low values; viability, % at 10 µM; 1.1% of 85,000 active; AID 719;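 active = viability at or below 50% in the single dose screen; inactive = viability above 50%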;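 note: compound exposure lasted 72 h before the ATP readout; 100% = median luminescence of untreated cell-only wells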
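material = human LL 47 lung fibroblast cells | dosing = compounds added from tenfold dosing solution, 0.1% DMSO final | timing = overnight cell rest, 72 h compound treatment at 37 °C | measured by = CellTiter-Glo luminescence measuring cellular ATP | evaluation = % viability versus median cells-only luminescence | control set = cell-only wells, no compound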
HUVEC prolif 384 – inhibitors of human endothelial cell proliferation. 1.1% of 86,000 active. HUVEC proliferation, CellTiter-Glo luminescence, 72 h; hits give low values. AID 648. viability, % at 10 µM (by protocol);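 active = viability at or below 30%; inactive = viability above 30%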;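 note: 100% = median luminescence of DMSO-only cell control wells on each plate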
HCT116 bCat-KO – beta-catenin-lacking colon tumor cell growth suppression | HCT116 beta-catenin knockout viability, CellTiter-Glo, 60 h; hits give low values | 1.5% of 140,000 active | viability, % at 10 µM;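 active = viability at or under a set limit, the compound median less 4 SD, cut at about 6% in these data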;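 note: 0% = Hyamine 1622 control at 20 µM and 100% = untreated cell control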
PTK2B oligo ant – Pyk2 (human) oligomerization antagonism. AID 1347419. z-score (the deposit names both 25 µM and 10 µM). 0.83% of 99,000 active. Q293 cells, Pyk2 FERM NanoBiT luminescence; hits give low values;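 active = Z-score of -3 or lower, scaled per plate to the spread of control and sample wells; inactive = z-score above -3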;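 note: negative z-score means lost luminescence so less FERM oligomerization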
Target sequence (Q14289 whole entry, looked up): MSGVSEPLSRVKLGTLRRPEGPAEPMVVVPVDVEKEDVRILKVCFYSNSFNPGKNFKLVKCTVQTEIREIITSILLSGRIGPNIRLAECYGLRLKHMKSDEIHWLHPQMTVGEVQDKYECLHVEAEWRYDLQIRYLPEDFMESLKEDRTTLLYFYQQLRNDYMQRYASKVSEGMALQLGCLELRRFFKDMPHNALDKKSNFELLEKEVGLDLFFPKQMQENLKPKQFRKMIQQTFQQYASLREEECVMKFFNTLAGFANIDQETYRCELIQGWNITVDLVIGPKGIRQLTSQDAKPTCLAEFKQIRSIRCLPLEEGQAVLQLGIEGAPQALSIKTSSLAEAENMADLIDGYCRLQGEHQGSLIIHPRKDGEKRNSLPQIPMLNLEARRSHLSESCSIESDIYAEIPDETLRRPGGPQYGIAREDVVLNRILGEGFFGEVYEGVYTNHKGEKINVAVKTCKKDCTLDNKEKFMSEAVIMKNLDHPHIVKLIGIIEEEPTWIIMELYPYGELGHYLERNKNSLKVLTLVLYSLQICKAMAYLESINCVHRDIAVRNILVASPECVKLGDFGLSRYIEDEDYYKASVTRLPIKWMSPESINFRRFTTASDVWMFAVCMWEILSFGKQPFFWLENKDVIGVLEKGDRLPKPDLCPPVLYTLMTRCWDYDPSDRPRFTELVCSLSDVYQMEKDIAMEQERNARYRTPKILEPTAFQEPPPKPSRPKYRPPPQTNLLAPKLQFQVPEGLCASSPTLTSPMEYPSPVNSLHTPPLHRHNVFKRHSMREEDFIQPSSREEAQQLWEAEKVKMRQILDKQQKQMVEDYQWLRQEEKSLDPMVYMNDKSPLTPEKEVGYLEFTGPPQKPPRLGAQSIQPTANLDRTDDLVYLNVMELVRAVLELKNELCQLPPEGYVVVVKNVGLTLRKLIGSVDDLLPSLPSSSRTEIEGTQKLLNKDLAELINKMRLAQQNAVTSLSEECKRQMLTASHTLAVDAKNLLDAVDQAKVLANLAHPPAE
An asterisk follows results filed as active; . = no result shown. This is one part of a sample in which hits are shown more often than they occur.

SMILES	PTEN del growth	H69AR growth 86K	Lung fibro prol	HUVEC prolif 384	HCT116 bCat-KO	PTK2B oligo ant
Cn1cccc1C(C(=O)NC1CCCCC1)N(C(=O)Cc1cccs1)c1ccc2c(c1)OCO2 (stereo not drawn)	101.4	28.3*	80.5	85.4	100.0	-0.22
CC(C)(C)c1ccc(/C=N/OCC(=O)NCc2ccc(F)cc2)cc1	54.6	.	.	.	68.9	.
Cc1nn(C)c(C)c1/C=N/N=C1\CCC2C3CCc4cc(O)ccc4C3CCC12C (stereo not drawn)	6.4	.	.	.	3.1*	-0.54
COc1ccc(-c2noc(CSc3nnc(Cc4ccccc4)n3-c3ccc(Cl)cc3)n2)cc1	68.6	12.8*	103.2	73.5	76.4	-0.34
Cc1cc(-c2ccccc2)nc2cc(C(=O)NCCCn3ccnc3)nn12	86.0	42.6	89.6	88.6	84.3	0.06
CCOC(=O)N1CCN(C(=O)c2cn(C)c(=O)c3c2c2ccccc2n3C)CC1	65.5	39.8*	96.2	93.6	83.7	-0.5
Cc1ccc(Cn2c(=S)[nH]c3ccc(N4CCOCC4)cc3c2=O)o1	76.3	5.8*	46.2*	76.0	84.5	-0.27
COc1ccc(-c2nnc3c4ccccc4c(C)nn23)cc1	72.7	32.4*	79.4	69.5	77.3	-2.2
Cc1ccc(NC(=O)/C(=C/c2cccs2)NC(=O)c2ccco2)cc1	100.5	.	.	.	91.2	.
O=C(CSc1nc(-c2ccccc2)c(-c2ccccc2)[nH]1)NCCN1C(=O)CSC1=O	12.3	21.4*	54.6	30.7	9.8	-0.97
CCOC(=O)c1ccccc1Nc1cn(C(C)=O)c2ccccc12	14.7	23.2*	45.9*	57.5	10.0	0.04
Cc1cccc(NS(=O)(=O)c2ccc(C)c(C(=O)OCC(=O)Nc3cc(C)on3)c2)c1	71.6	87.5	74.9	66.7	78.6	-3.83*
Cc1cc(Cl)c(S(=O)(=O)N2CCN(c3ccc(F)cc3)CC2)cc1OCC(=O)NC1CCCCC1	12.4	36.1*	93.8	78.7	9.2	-1.22
CN1CCN(c2nc(-c3cccnc3)nc3ccccc23)CC1	73.0	71.5	94.7	86.7	55.5	1.36
CCOC(=O)c1c(C)oc2c1c(C(c1ccncc1)N1CCOCC1)c(O)c1ccccc12 (stereo not drawn)	16.6	0.9*	53.0	60.2	9.2	.
O=C(NCCc1ccccn1)c1cc(-c2cccc3ccccc23)nc2ccccc12	77.2	.	.	.	87.3	.
O=C(NN1C(=O)c2ccc3c4c(ccc(c24)C1=O)CC3)c1ccc(Br)cc1	97.2	.	.	.	87.5	0.8
CN(C)CCN(C(=O)/C=C/c1cccs1)c1nc2c(F)cc(F)cc2s1	2.0*	.	.	.	1.6*	.
C(=C\c1ccccc1)/CSc1nnc(-c2ccccc2)n1Cc1ccco1	12.4	17.9*	47.2*	43.2	10.3	-2.24
OC(COC(c1ccc(Cl)cc1)c1ccc(Cl)cc1)CN1CCN(c2ccccn2)CC1 (stereo not drawn)	18.4	.	.	.	16.7	.
CCOC(=O)N1CCC(NC(=O)c2cc(C(=O)NC3CCCC3)ccc2CO)CC1	92.9	102.4	87.6	113.2	90.0	.
CCOC(=O)N1CCC(Nc2ncnc3c2cnn3-c2ccc(Cl)cc2)CC1	115.5	63.7	90.6	83.1	106.1	1.26
CCN1/C(=C/c2cc[n+](C)cc2)C=Cc2cc(C)ccc21	6.9	.	.	.	7.6	.
CN(C)c1ccc(NC(=O)Nc2ccc3snnc3c2)cc1	103.7	79.0	103.2	92.9	99.0	-0.09
CCOC(=O)N1CCC(NC(=O)c2cc(C)c3c(C)nn(-c4ccccc4)c3n2)CC1	103.6	21.8*	95.3	85.3	100.2	-1.5
Cn1cnc([N+](=O)[O-])c1Oc1ccc2ccccc2c1	50.1	.	.	.	62.0	.
Cc1ccc(-c2nnc(SCC(=O)Nc3ccccc3N3CCOCC3)o2)cc1	93.1	94.7	96.3	106.1	96.9	0.49
COc1cccc([C@@H]2Oc3ccc(OC)cc3C(=O)[C@H]2OC(=O)N[C@H](C)C2CCCCC2)c1	50.1	.	.	.	51.2	.
O=C(Nc1ccc(C(F)(F)F)cc1)c1cccnc1N1CCOCC1	91.0	38.6*	82.9	82.4	94.9	1.15

Screening data deposited in PubChem by several laboratories.
